{"source": "ChEMBL document CHEMBL1121524", "about": "“Studies of hypolipidemic agents. 1. Synthesis and hypolipidemic activities of alkoxycinnamic acid derivatives” (1980)", "key": {"[1]": {"organism": "Rattus norvegicus", "experiment": "Tested for the hypolipidemic activity, expressed as percent decrease in serum cholesterol in rat, at dosage of 100 mg for 5 days by Zak et al method", "assay_type": "functional", "summary_of_the_method": "(§1)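 Male Sprague-Dawley rats, 4 weeks old, kept on CE-2 chow for at least 1 week, then grouped (generally five per group). Compound was mixed into CE-2 powder and fed ad libitum for the stated period; controls received plain CE-2 powder. Diet level is given as mg/100 g (mg%), about equal to mg/kg/day. Total serum cholesterol was measured by the Zak et al. method and reported as percent depression versus control group mean. Significance was p < 0.05.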"}, "[2]": {"organism": "Rattus norvegicus", "experiment": "Tested for the hypolipidemic activity, expressed as percent decrease in Triglyceride in rat, at dosage of 100 mg for 5 days by Ryan and Rasho method", "assay_type": "functional", "summary_of_the_method": "as §1, with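 “triglyceride” for “cholesterol”, “Ryan and Rasho” for “Zak et al.”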"}, "[3]": {"organism": "Rattus norvegicus", "experiment": "Tested for the hypolipidemic activity, expressed as percent decrease in serum cholesterol in rat, at dosage of 30 mg for 7 days by Zak et al method", "assay_type": "functional", "summary_of_the_method": "as §1"}, "[4]": {"organism": "Rattus norvegicus", "experiment": "Tested for the hypolipidemic activity, expressed as percent decrease in Triglyceride in rat, at dosage of 30 mg for 7 days by Ryan and Rasho method", "assay_type": "functional", "summary_of_the_method": "as §1, with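 “triglyceride” for “cholesterol”, “Ryan and Rasho” for “Zak et al.”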"}, "[5]": {"organism": "Rattus norvegicus", "experiment": "tested for the hypolipidemic activity, expressed as percent decrease in Triglyceride in rat, at dosage of 75.8 mg for 7 days by Ryan and Rasho method", "assay_type": "functional", "summary_of_the_method": "as §1, with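 “triglyceride” for “cholesterol”, “Ryan and Rasho” for “Zak et al.”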"}, "[6]": {"organism": "Rattus norvegicus", "experiment": "Tested for the hypolipidemic activity, expressed as percent decrease in serum cholesterol in rat, at dosage of 75.8 mg for 7 days by Zak et al method", "assay_type": "functional", "summary_of_the_method": "as §1"}, "[7]": {"tested_on": "Rattus norvegicus", "experiment": "In vivo hypolipidemic activity, expressed as percent decrease in serum cholesterol in rat, at dosage of 20 mg for 7 days.", "assay_type": "functional", "summary_of_the_method": "as §1"}, "[8]": {"organism": "Rattus norvegicus", "experiment": "Hypolipidemic activity expressed as percentage decrease in triglyceride in rat, at dosage of 50 mg for 7 days", "assay_type": "functional", "summary_of_the_method": "as §1, with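 “triglyceride” for “cholesterol”, “Ryan and Rasho” for “Zak et al.”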"}, "[9]": {"tested_on": "Rattus norvegicus", "experiment": "tested for the hypolipidemic activity, expressed as percent decrease in Triglyceride in rat, at dosage of 20 mg/kg 0 mg for 7 days by Ryan and Rasho method"}, "[10]": {"organism": "Rattus norvegicus", "experiment": "Tested for the hypolipidemic activity, expressed as percent decrease in serum cholesterol in rat, at dosage of 50 mg for 7 days", "assay_type": "functional", "summary_of_the_method": "as §1"}, "[11]": {"organism": "Rattus norvegicus", "experiment": "Tested for the hypolipidemic activity, expressed as percent decrease in serum cholesterol in rat, at dosage of 20 mg for 7 days by Zak et al method", "assay_type": "functional", "summary_of_the_method": "as §1"}, "[12]": {"organism": "Rattus norvegicus", "experiment": "tested for the hypolipidemic activity, expressed as percent decrease in Triglyceride in rat, at dosage of 20 mg for 7 days by Ryan and Rasho method", "assay_type": "functional", "summary_of_the_method": "as §1, with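 “triglyceride” for “cholesterol”, “Ryan and Rasho” for “Zak et al.”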"}, "[13]": {"organism": "Rattus norvegicus", "experiment": "tested for the hypolipidemic activity, expressed as percent decrease in Triglyceride in rat, at dosage of 10 mg for 7 days by Ryan and Rasho method", "assay_type": "functional", "summary_of_the_method": "as §1, with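 “triglyceride” for “cholesterol”, “Ryan and Rasho” for “Zak et al.”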"}, "[14]": {"organism": "Rattus norvegicus", "experiment": "tested for the hypolipidemic activity, expressed as percent decrease in serum cholesterol in rat, at dosage of 10 mg for 7 days by Zak et al method", "assay_type": "functional", "summary_of_the_method": "as §1"}, "[15]": {"organism": "Rattus norvegicus", "experiment": "Tested for the hypolipidemic activity, expressed as percent decrease in Triglyceride in rat, at dosage of 102 mg for 7 days by Ryan and Rasho method", "assay_type": "functional", "summary_of_the_method": "as §1, with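 “triglyceride” for “cholesterol”, “Ryan and Rasho” for “Zak et al.”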"}, "[16]": {"organism": "Rattus norvegicus", "experiment": "Tested for the hypolipidemic activity, expressed as percent decrease in serum cholesterol in rat, at dosage of 102 mg for 7 days by Zak et al method", "assay_type": "functional", "summary_of_the_method": "as §1"}}}
{"compound": "C=C(C)C(=O)OCCOC(=O)/C=C/c1ccc(OCCCCCCC/C=C/CCCCCCCCC)cc1", "values": [{"measurement": "Decrease", "setting": "[1]", "result": -13, "unit": "%"}, {"measurement": "Decrease", "setting": "[2]", "result": 21, "unit": "%"}]}
{"compound": "C=CCOc1ccc(/C=C/C(=O)O)cc1", "values": [{"measurement": "Decrease", "setting": "[3]", "result": 0, "unit": "%"}, {"measurement": "Decrease", "setting": "[4]", "result": -16, "unit": "%"}]}
{"compound": "CCCCCCCCCCCCCCCC(=O)OCC(O)COC(=O)/C(C)=C/c1ccc(OCCCCCCCCCCCCCC)cc1", "note": "(stereo not drawn)", "values": [{"measurement": "Decrease", "setting": "[5]", "result": -19, "unit": "%"}, {"measurement": "Decrease", "setting": "[6]", "result": 3, "unit": "%"}]}
{"compound": "CCCCCCCCCCCCCCCCOc1ccc(/C=C/C(=O)OCCCl)cc1", "values": [{"measurement": "Decrease", "setting": "[7]", "result": 17, "unit": "%"}, {"measurement": "Decrease", "setting": "[8]", "result": 43, "unit": "%"}, {"measurement": "Decrease", "setting": "[9]", "result": 17, "unit": "%"}, {"measurement": "Decrease", "setting": "[10]", "result": -4, "unit": "%"}]}
{"compound": "CCCCCCCCCCCCOc1ccc(/C=C(\\C)C(=O)O)cc1", "values": [{"measurement": "Decrease", "setting": "[11]", "result": 7, "unit": "%"}, {"measurement": "Decrease", "setting": "[8]", "result": 31, "unit": "%"}, {"measurement": "Decrease", "setting": "[12]", "result": 32, "unit": "%"}, {"measurement": "Decrease", "setting": "[13]", "result": 13, "unit": "%"}, {"measurement": "Decrease", "setting": "[14]", "result": 14, "unit": "%"}, {"measurement": "Decrease", "setting": "[10]", "result": 17, "unit": "%"}]}
{"compound": "CCCCCCCCCCCCCCCC(=O)OCC(COC(=O)/C(C)=C/c1ccc(OCCCCCCCCCCCCCC)cc1)OC(=O)CCCCCCCCCCCCCCC", "note": "(stereo not drawn)", "values": [{"measurement": "Decrease", "setting": "[15]", "result": 5, "unit": "%"}, {"measurement": "Decrease", "setting": "[16]", "result": 18, "unit": "%"}]}
